Experimental data from PubChem BioAssay.
Inconclusive results are not listed.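 How the source made its calls, unless noted: active means viability at or below 27.92% in each of two runs, the all-compound median minus 4 SD; inconclusive means no clear call, values can overlap the other calls; inactive means the rest.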

Key:
[1] = S. cerevisiae growth inhibition in permissive medium (OD615), pilot counter-assay for S. cerevisiae lifespan shortening project, permissive growth control (AID 705;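 active means growth inhibition above 25% in both replicates, a cutoff set 3 SD above the mean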); conditions: OD615, 24 h, at 10 µM, active compounds read high
Method in brief: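 System: Engineered DeaD yeast | Buffer or medium: SC raffinose/galactose permissive medium | Doses: 10 µM single dose, 0.25% DMSO | Times: 24 h exposure, 30 °C | Measured by: OD615 turbidity read | Read-out: Yeast growth inhibition indicated by reduced 24 h OD615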

[2] = S. cerevisiae growth inhibition in restrictive medium, OD615, pilot screen, restrictive growth control, yeast lifespan reduction project (AID 706;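 active means growth inhibition above a set limit, 3 SD over mean compound inhibition, in both replicates, cut at about 43% in these data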;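 further: modified DeaD lifespan yeast strain shifted to restrictive glucose medium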); conditions: OD615, 48 h, at 10 µM, active compounds read high
Method in brief: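 Assay system: engineered S. cerevisiae DeaD strain; Buffer or medium: CSMM-D glucose medium; Dosing: 10 µM compound, 0.25% DMSO; Times: cell pre-growth 4 h, compound exposure 48 h, 30 °C; Detection: absorbance (optical density) measured at 615 nm.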

[3] = doxorubicin toxicity protection in MRP-1 cells – H69AR cells, CellTiter-Glo, duplicate, MRP-1 activator project, pilot screen (AID 807;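 active means viability increase at or above a cutoff of the median across tested compounds plus 3 SD, cut at about 8.5% in these data, passing the limit was not always enough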;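 further: compound pretreatment 18-22 h then 72 h combined with doxorubicin; 0% = doxorubicin alone and 100% = vehicle without doxorubicin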); conditions: H69AR viability with doxorubicin, CellTiter-Glo luminescence; at 10 µM; active compounds read high
[4] = viability of HCT116 without oncogenic beta-catenin – human colon tumor cells, pilot screen (AID 823;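 active means cell viability at or below a set limit in both duplicate runs, the limit being the all-compound median minus 4 SD, cut at about 23% in these data, passing the limit was not always enough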;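 further: 0% = wells killed by 20 µM Hyamine and 100% = untreated DMSO cell wells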); conditions: HCT116 beta-catenin knockout viability, CellTiter-Glo, 60 h; at 10 µM; active compounds read low
[5] = viability of PTEN-null HCT116 cells – cell-based, HCT116 clonal line, CellTiter-Glo, pilot screen (AID 824); conditions: HCT116 PTEN-deleted viability, 60 h, at 10 µM, active compounds read low;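 further: 0% = 20 µM Hyamine control and 100% = vehicle cell control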
[6] = RAM pathway blockade in budding yeast – dse1pr::URA3 reporter, 5-FOA selection, pilot screen (AID 869;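 active means inhibition over a set limit, the all-compound mean plus 3 SD, in both replicate runs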;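 further: 0% = DMSO wells with no growth and 100% = 10 µM 1-NA-PP1 with full growth; RAM network block rescues cells from 5-FOA so hits raise OD615 growth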); conditions: S. cerevisiae dse1pr::URA3 5-FOA growth, OD615, 2 d; at 10 µM; active compounds read high; strain carries analog-sensitive mutant Cbk1 kinase
[7] = RAM signaling pathway blockade in yeast – S. cerevisiae, Pdr1DBD-CYC8 efflux-inhibited sensitized strain, primary screen (AID 1298;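 active means RAM network inhibition above 8.4% in each of two replicates, 3 SD over the compound average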;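 further: 0% = DMSO untreated cells without growth and 100% = 10 µM 1-NA-PP1 full growth; higher means more yeast growth rescued from 5-FOA killing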); conditions: S. cerevisiae cbk1-as DSE1-URA3 strain, 5-FOA growth OD615, 2 d; at 50 µM; active compounds read high

O=C(c1ccc(CS(=O)(=O)c2ccccc2)o1)N1CCN(c2ncccn2)CC1
inactive: growth inhibition [1] 2.63% | growth inhibition [2] -5.3% | viability increase [3] -4.07% | viability [4] 104% | viability [5] 102% | inhibition [6] 0.185% | RAM network inhibition [7] 2.87%

Cc1n[nH]c(=O)nc1NCc1ccccc1
inactive: growth inhibition [1] -8.25% | growth inhibition [2] -29% | viability increase [3] -0.55% | viability [4] 95% | viability [5] 93.9% | inhibition [6] 1.48% | RAM network inhibition [7] 0.91%

CSc1nnc(Cn2c(=O)sc3ccccc32)n1C
inactive: growth inhibition [1] -4.88% | growth inhibition [2] -13% | viability increase [3] -1.82% | viability [4] 109% | viability [5] 99.4% | inhibition [6] 1.94% | RAM network inhibition [7] 6.98%

COCC(C)N=Cc1c(O)[nH]c2ccccc12 (stereo not drawn)
inactive: growth inhibition [1] 0.585% | growth inhibition [2] 1.21% | viability increase [3] -2.38% | viability [4] 92.1% | viability [5] 97.5% | inhibition [6] 0.82% | RAM network inhibition [7] -1.18%

NS(=O)(=O)c1ccc(CNC(=O)NC2(c3ccccc3)CC2)cc1
inactive: growth inhibition [1] -14.6% | growth inhibition [2] -6.6% | viability increase [3] -2.9% | viability [4] 102% | viability [5] 87.2% | inhibition [6] 1.08% | RAM network inhibition [7] 3.05%

CCOc1cc(N2CCOCC2)c(OCC)cc1NC(=O)c1cc(-c2ccco2)nc2ccccc12
inactive: growth inhibition [1] 1.62% | growth inhibition [2] -4.63% | viability increase [3] -5.6% | viability [4] 65.4% | viability [5] 60.8% | inhibition [6] 0.475% | RAM network inhibition [7] 6.51%

CCOC(=O)N1CCC(NC(=O)Cn2cc3c(n2)CCCCC3)CC1
inactive: growth inhibition [1] -5.77% | growth inhibition [2] 5.48% | viability increase [3] 1.03% | viability [4] 108% | viability [5] 98.6% | inhibition [6] -0.43% | RAM network inhibition [7] 0.41%

COc1ccc(C(=O)OCCN2C(=O)c3ccccc3C2=O)cc1
inactive: growth inhibition [1] -3.96% | growth inhibition [2] -5.23% | viability increase [3] -0.3% | viability [4] 100% | viability [5] 93.7% | inhibition [6] 0.645% | RAM network inhibition [7] 7.05%

COc1ccc(N2CCC(CNC(=O)Nc3ccc(C)c(C)c3)C2)cc1 (stereo not drawn)
inactive: growth inhibition [1] -8.33% | growth inhibition [2] -2.14% | viability increase [3] 1.23% | viability [4] 91.2% | viability [5] 74.8% | inhibition [6] 0.77% | RAM network inhibition [7] 2.95%

CC12CC(NC(=O)N1CCc1ccccc1)c1ccccc1O2 (stereo not drawn)
inactive: growth inhibition [1] -8.73% | growth inhibition [2] -25% | viability increase [3] -3.43% | viability [4] 74.9% | viability [5] 73.8% | inhibition [6] 1.45% | RAM network inhibition [7] 5.31%

CCN1CCN(C(=O)CS(=O)(=O)Cc2nc(-c3ccc(C)cc3)oc2C)CC1
inactive: growth inhibition [1] -5.05% | growth inhibition [2] 3.62% | viability increase [3] -0.17% | viability [4] 85.2% | viability [5] 87.8% | inhibition [6] 0.805% | RAM network inhibition [7] 2.7%

O=C(NCCn1ccc2ccccc21)c1ccc(S(=O)(=O)N2CCCCC2)cc1
inactive: growth inhibition [1] -12.5% | growth inhibition [2] -22.4% | viability increase [3] -5.02% | viability [4] 79.6% | viability [5] 71.1% | inhibition [6] 0.45% | RAM network inhibition [7] 4.77%

CC(C)(C)n1nc2c(c1NC(=O)Cc1cccs1)CSC2
inactive: growth inhibition [1] -8.2% | growth inhibition [2] 12.2% | viability increase [3] -1.56% | viability [4] 93.8% | viability [5] 92.4% | inhibition [6] 0.95% | RAM network inhibition [7] 0.94%

N#Cc1ccccc1Cn1c(=O)n(-c2ccc(CC(=O)NCc3ccco3)cc2)c(=O)c2sccc21
inactive: growth inhibition [1] -3.44% | growth inhibition [2] 3.28% | viability increase [3] -1.7% | viability [4] 97.8% | viability [5] 99.6% | inhibition [6] 2.13% | RAM network inhibition [7] 4.46%

Cc1noc(C(=O)NCc2cccnc2)c1Cl
inactive: growth inhibition [1] -7.93% | growth inhibition [2] -8.18% | viability increase [3] 1.31% | viability [4] 110% | viability [5] 101% | inhibition [6] 0.865% | RAM network inhibition [7] 5.93%

CC(=O)N(c1ccccc1)C1SC(=O)N(c2ccccc2)C1=O (stereo not drawn)
inactive: growth inhibition [1] -15.9% | growth inhibition [2] -9.37% | viability increase [3] -0.06% | viability [4] 97.9% | viability [5] 99.7% | inhibition [6] 3.73% | RAM network inhibition [7] 6.65%

COc1ccc(NC(=O)C2CCN(S(=O)(=O)c3ccc(C)cc3)CC2)cc1OC
inactive: growth inhibition [1] 4.97% | growth inhibition [2] 1.39% | viability increase [3] -3.08% | viability [4] 97.1% | viability [5] 101% | inhibition [6] 2.25% | RAM network inhibition [7] 4.75%

CCCOCCOC(=O)C1=C(C)NC(=O)NC1c1cc(Cl)c(O)c(OC)c1 (stereo not drawn)
inactive: growth inhibition [1] -3.46% | growth inhibition [2] -0.16% | viability increase [3] -0.57% | viability [4] 102% | viability [5] 94.6% | inhibition [6] 0.265% | RAM network inhibition [7] -1.04%

CCOC(=O)Cn1c(=O)oc2cc(S(=O)(=O)N3CCc4ccccc43)ccc21
inactive: growth inhibition [1] -6.21% | growth inhibition [2] 1.04% | viability increase [3] -1.01% | viability [4] 91.8% | viability [5] 93.8% | inhibition [6] -0.605% | RAM network inhibition [7] 2.93%

COc1ccc(C(=O)Nc2ccc(S(=O)(=O)N3CCCCC3C)cc2)c(OC)c1OC (stereo not drawn)
inactive: growth inhibition [1] -3.56% | growth inhibition [2] -3.8% | viability increase [3] -0.18% | viability [4] 91.2% | viability [5] 96.1% | inhibition [6] 0.03% | RAM network inhibition [7] 1.24%

C=CCn1c(-c2ccc(N)cc2)nc2ccccc21
inactive: growth inhibition [1] -6.82% | growth inhibition [2] 3.25% | viability increase [3] -3.72% | viability [4] 93.3% | viability [5] 80.1% | inhibition [6] 1.5% | RAM network inhibition [7] 1.23%

c1ccc(N2CCN(c3ncnc4c3oc3ccccc34)CC2)cc1
inactive: growth inhibition [1] -16.2% | growth inhibition [2] 9.12% | viability increase [3] -0.47% | viability [4] 96% | viability [5] 100% | inhibition [6] -0.03% | RAM network inhibition [7] 8.18%

Cn1cc(S(=O)(=O)CC(=O)Nc2ccc3c(c2)OCO3)c2ccccc21
inactive: growth inhibition [1] -1.92% | growth inhibition [2] 4.48% | viability increase [3] -2.54% | viability [4] 95.9% | viability [5] 92.1% | inhibition [6] 0.5% | RAM network inhibition [7] 5.14%

COc1ccc(-c2nc(C(N)=O)c3[nH]c(=O)n(-c4cccc(C)c4)c3n2)c(OC)c1
inactive: growth inhibition [1] -10.8% | growth inhibition [2] -14.3% | viability increase [3] -5.41% | viability [4] 81.6% | viability [5] 74.3% | inhibition [6] 3.42% | RAM network inhibition [7] 5.6%
